What all share (format): cell-based
The subject of one data set is A549. In words: Cytotoxicity against human A549 cells after 72 hrs. The following applies: for EC50: Homo sapiens, A549, 72 h; for Activity: human, a549, 72 h. Summed up:
(§1)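 Sulforhodamine B assay run per the NCI procedure. Cells grown at 37 °C, humidified 5% CO2, in RPMI-1640 with 25 mM HEPES, […], 10% (v/v) FBS and 100 µg/mL kanamycin. Compounds dissolved in DMSO (final ≤1% v/v) and applied continuously for 72 h. EC50 is the concentration cutting cell number by 50%, interpolated from dose-response data. Assays run in triplicate. Doxorubicin served as positive control.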

The next data set has as its system PC-3. Briefly: Cytotoxicity against human PC3 cells after 72 hrs. The settings on record: for EC50: Homo sapiens, PC-3, 72 h; for Activity: human, pc-3, 72 h. In a few lines: as §1
For another data set, the system named is KB. Briefly: Cytotoxicity against human KB cells after 72 hrs. The settings on record: for EC50: Homo sapiens, KB; for Activity: human, kb. Summed up: as §1
Data set [1] can be described thus: Cytotoxicity against human multidrug-resistant KB-VIN cells after 72 hrs. The settings on record: for EC50: Homo sapiens, KBVIN; for Activity: human, kb-vin. Summed up:
as §1

A further data set has as its system 1A9. Briefly: Cytotoxicity against human 1A9 cells after 72 hrs. The following applies: for EC50: Homo sapiens, 1A9, 72 h; for Activity: human, 1a9, 72 h. Summed up:
as §1

The test system of a further data set is MCF7. In words: Cytotoxicity against human MCF7 cells after 72 hrs. The settings on record: for EC50: Homo sapiens, MCF7, 72 h; for Activity: human, mcf7, 72 h. Summed up:
as §1

Our source for the EC50 and Activity values is ChEMBL document CHEMBL1143014, “Cytotoxic activity of some natural and synthetic ent-kauranes” (J Nat Prod, 2007).

The term EC50 denotes the concentration that produces a half-maximal response. Higher therefore signals a less potent agent.

Take `C=C1C(=O)[C@@]23CCC4[C@H](C(=O)OC)CCC[C@@]4(C)[C@@H]2CC[C@@H]1C3` (some centres not stated): the EC50 in the data set on A549 worked out at 4.4 µM; with PC-3, 3.1 µM; with KB, 1.3 µM; in data set [1], 1.3 µM; in the data set on 1A9, 0.7 µM; with MCF7, 5 µM.

As for `C=C1C(=O)[C@@]23CCC4[C@H](C(=O)OC)C[C@@H](OC(=O)[C@@H]5OC(c6ccccc6)=N[C@H]5c5ccccc5)C[C@@]4(C)[C@@H]2CC[C@@H]1C3` (some centres not stated), the EC50 in the data set on A549 came out at 2.2 µM; in the data set on PC-3, 2.2 µM; with KB, 3 µM; in data set [1], 4.8 µM; with 1A9 it was 1.8 µM; in the data set with MCF7, 11.8 µM.

For the compound `C=C1C(=O)[C@@]23CCC4[C@H](C(=O)OC)C[C@@H](OC(=O)[C@H](O)[C@@H](NC(=O)c5ccccc5)c5ccccc5)C[C@@]4(C)[C@@H]2CC[C@@H]1C3` (some centres not stated), the EC50 stood at 1.7 µM with A549; 0.6 µM in the data set on PC-3; 2.6 µM with KB; 3.5 µM in data set [1]; 0.4 µM in the data set on 1A9; 1.5 µM in the data set with MCF7.

On to `C=C1C(=O)[C@@]23CCC4[C@H](C(=O)OC)C[C@@H](OS(=O)(=O)c5ccc(C)cc5)C[C@@]4(C)[C@@H]2CC[C@@H]1C3` (some centres not stated), for which the half-maximal effective concentration (EC50) with A549 worked out at 2.3 µM; in the data set on PC-3 it was 2.6 µM; with KB, 1.4 µM; in data set [1] it was 3.5 µM; in the data set with 1A9 it was 0.5 µM; in the data set on MCF7 it was 4.3 µM.

Regarding `C=C1C(=O)[C@@]23CCC4[C@H](C(=O)OC)C[C@@H](OC(=O)c5ccc6c(c5)OCO6)C[C@@]4(C)[C@@H]2CC[C@@H]1C3` (some centres not stated), the EC50 was 19 µM in the data set on A549; 9.2 µM with PC-3; 1.1 µM in the data set on KB; 3 µM in data set [1]; 3 µM in the data set on 1A9; 21.4 µM in the data set on MCF7.

On to `C=C1C(=O)[C@@]23CCC4[C@H](C(=O)OC)C[C@@H](OC(C)=O)C[C@@]4(C)[C@@H]2CC[C@@H]1C3` (some centres not stated), for which the EC50 in the data set on A549 was 3.3 µM; in the data set with PC-3, 1.4 µM; with KB, 3.6 µM; in data set [1], 4 µM; in the data set with 1A9, 0.5 µM; with MCF7 it was 0.9 µM.

Take `C=C1C(=O)[C@@]23CCC4[C@H](C(=O)OC)C[C@@H](O)C[C@@]4(C)[C@@H]2CC[C@@H]1C3` (some centres not stated): the EC50 in the data set with A549 is 1 µM; in the data set with PC-3, 4 µM; in the data set with KB, 1.5 µM; in data set [1], 2.6 µM; with 1A9 it was 0.3 µM; with MCF7, 2 µM.

In the case of `C=C1[C@@H]2CC[C@@H]3[C@@](CCC4[C@H](C(=O)OC)C/C(=N\NS(=O)(=O)c5ccc(C)cc5)C[C@]43C)(C2)[C@@H]1O` (some centres not stated), the EC50 in the data set on A549 was determined as 24.5 µM; in the data set on PC-3, 15.8 µM; with KB it was 18.1 µM; in data set [1], 20.4 µM; in the data set with 1A9, 7.5 µM; with MCF7 it was 18 µM.

For the compound `C=C1C(=O)[C@@]23CCC4[C@H](C(=O)OC)CC(=O)C[C@@]4(C)[C@@H]2CC[C@@H]1C3` (some centres not stated) [ATRACTYLIGENIN METHYL ESTER], the EC50 came to 3.4 µM in the data set with A549; 1.1 µM in the data set on PC-3; 1.6 µM with KB; 1.6 µM in data set [1]; 0.2 µM in the data set with 1A9; 1 µM with MCF7.

Turning to `C=C1[C@@H]2CC[C@@H]3[C@@](CCC4[C@H](C(=O)OC)C[C@@H](O)C[C@]43C)(C2)[C@@H]1O` (some centres not stated) [ATRACTYLIGENIN METHYL ESTER], the Activity entry (with A549; in the data set with PC-3; in the data set on KB; in data set [1]; with 1A9; with MCF7) was “Not Active” throughout.

With `C=C1[C@@H]2CC[C@@H]3[C@@](CCC4[C@H](C(=O)O)C[C@@H](O)C[C@]43C)(C2)[C@@H]1O` (some centres not stated) [ATRACTYLIGENIN], the Activity entry (with A549; in the data set on PC-3; in the data set on KB; in data set [1]; in the data set with 1A9; with MCF7) was “Not Active” in each case.

In the case of `COc1cccc2c1C(=O)c1c(O)c3c(c(O)c1C2=O)C[C@@](O)(C(=O)CO)C[C@@H]3O[C@H]1C[C@H](N)[C@H](O)[C@H](C)O1` [DOXORUBICIN], the EC50 in the data set with A549 worked out at 0.9 µM; in the data set with PC-3 it was 2 µM; in the data set on KB it was 0.4 µM; in data set [1], 1.7 µM; in the data set on 1A9, 0.1 µM; in the data set with MCF7, 0.2 µM.
